Assay outcomes: PubChem, several laboratories
DTT redox prof – compounds producing H2O2 with reducing agent – biochemical, NIH compound library profiling, artefact control for MLSCN library redox annotation, primary screen; DTT-dependent redox cycling H2O2, phenol red/HRP absorbance; 100% = 100 µM peroxide control, 0% = buffer; activation, % at 10 µM; 200,000 tested, 0.03% active;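 active means activation of at least 50% relative to the plate's high and low controls in the primary single-dose screen; inactive means activation below 50%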;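 further: compound incubated with DTT at 0.8 mM final as the reducing agent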
PfGluPho inh – PfG6PD enzyme inhibitors, primary screen, biochemical, fluorescence intensity, uHTS. PfGluPho enzyme, NADPH resazurin-diaphorase fluorescence. 350,000 tested, 0.78% active. AID 504690, 2011. glucose-6-phosphate dehydrogenase-6-phosphogluconolactonase (Plasmodium falciparum 3D7). inhibition, % at 20 µM;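 active means inhibition reaching at least a set limit at 20 µM in the primary screen, cut at about 59% in these data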
L major viab – Leishmania major promastigote growth inhibition, primary screen. Leishmania major promastigotes, resazurin fluorescence viability. inhibition, % at 10 µM. 200,000 tested, 9% active. AID 1063, 2008;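 further: promastigotes grown with compound for 44 hours at 28 °C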
Diaphorase act – compounds boosting diaphorase resazurin reduction – biochemical, uHTS, resorufin fluorescence, counter-screen for diaphorase-coupled primary assays, primary screen. activation factor at 20 µM. AID 1229, 2008. Diaphorase/resazurin coupled assay, 16 min; stronger effect = higher value; 1 = vehicle wells, 0 = NADH-free wells. 190,000 tested, 0.005% active;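 active means diaphorase activity raised at least twofold by the compound at 20 µM; inactive means activation factor below 2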
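Material: purified diaphorase enzyme from Clostridium kluyveri / Medium: HEPES pH 7.4 buffer with MgCl2 and Tween 20 / Schedule: enzyme reaction of 16 min at room temperature / Measured by: resorufin fluorescence, excitation 544 nm, emission 590 nm / Evaluation: rise in resorufin formation, marking diaphorase activation or chemical reduction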
G6PDH CS – L. mesenteroides G6PDH inhibitors, counter-screen for G6PDH-coupled screening assays, biochemical, Leuconostoc mesenteroides enzyme; Purified L. mesenteroides G6PDH, diaphorase/resazurin coupled fluorescence, 45 min; glucose-6-phosphate dehydrogenase [Leuconostoc mesenteroides]; inhibition, % at 5 µM; 200,000 tested, 0.12% active
Diaph inh CS – diaphorase inhibitors and chemical oxidizers, primary screen, counter-screen for diaphorase-coupled primary assays, biochemical, uHTS, resorufin fluorescence; AID 1217, 2008; 190,000 tested, 0.69% active; inhibition, % at 20 µM; diaphorase resazurin-to-resorufin fluorescence, NADH, 16 min; bacterial (C. kluyveri) enzyme, not human;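 active means primary screen inhibition at 20 µM above a set limit, cut at about 50% in these data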
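Test system: diaphorase enzyme from Clostridium kluyveri; amount: diaphorase at 0.14 U/mL in enzyme working solution; detection: fluorescence of resorufin formed from resazurin, Ex 544/Em 590 nm; times: reaction incubation of 16 min at room temperature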
PfG6PD confirm – PfG6PD inhibitors, hit retest, confirmation, biochemical, fluorescence intensity, single concentration. shares compounds with PfGluPho inh. 2,400 tested, 34% active. AID 504753, 2011. recombinant PfGluPho, NADPH-diaphorase-resazurin fluorescence. inhibition, % at 20 µM;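 active means inhibition of at least 50% at 20 µM in any single replicate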
Diaphorase 10uM – diaphorase inhibitors and chemical oxidizers, confirmation, counter-screen for P. falciparum G6PD inhibitor project, biochemical, fluorescence intensity, 10 µM NADPH; shares compounds with PfGluPho inh; diaphorase-coupled resazurin reduction, NADPH 10 uM; inhibition, % at 20 µM; 820 tested, 39% active;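 active means average inhibition reaching 50% or more with the compound at 20 µM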;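 further: resorufin red fluorescence formed as diaphorase reduces resazurin using NADPH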
Diaph ctr 30uM – diaphorase inhibitors and chemical oxidizers, confirmation, counter-screen for P. falciparum G6PD inhibitor project, biochemical, fluorescence intensity, 30 µM NADPH; shares compounds with PfGluPho inh; Diaphorase/resazurin coupled assay, resorufin fluorescence; inhibition, % at 20 µM; 820 tested, 29% active;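 active means inhibition averaging 50% or more, tested at 20 µM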
Of the large screens only hits and unclear results are named; the others gave an inactive call (follow-up assays come after a bar, where shown). The sample as a whole holds a higher share of hits than the screen did. Unless noted, no stated cut-off is given here; in the data, active means inhibition above about 50%; inactive means the rest.

Cc1ccc(NC(=O)c2cc(C)n(-c3cccc(C)c3)c2C)cc1	PfGluPho inh 82 | PfG6PD confirm inactive
Cc1ccc(S(=O)(=O)NC(CC(=O)NCC2CCCO2)c2ccccc2)cc1 (stereo not given)	none
CCOC(=O)C(C)On1c(-c2ccccc2)nc2ccc([N+](=O)[O-])cc21 (stereo not given)	PfGluPho inh 62 | PfG6PD confirm inactive
Cc1ccc2nc(NC(=O)Cn3cc4c(n3)CCCCC4)sc2c1	none
O=C(CCC(=O)Nc1ccc(F)cc1)N/N=C/c1cccc(Br)c1	PfGluPho inh 112.7 (no result: DTT redox prof, L major viab, Diaphorase act, G6PDH CS, Diaph inh CS) | PfG6PD confirm 75.1 | Diaphorase 10uM 66.1 | Diaph ctr 30uM 59.0
CN(C)S(=O)(=O)c1cccc(NC(=O)c2cc3ccccc3o2)c1	none
O=C(c1ccccc1F)N1CCN(c2ccccc2)CC1	none
O=C1S/C(=C\c2ccc(N3CCOCC3)o2)C(=O)N1Cc1c(F)cccc1Cl	PfGluPho inh 75 | PfG6PD confirm inactive
COC(=O)CCC(=O)OC1(C)C(=O)C=C2C=C(C3CC3)N(CCc3c[nH]c4ccccc34)C=C2C1=O (stereo not given)	PfGluPho inh 64.9 (no result: DTT redox prof, L major viab, Diaphorase act, G6PDH CS, Diaph inh CS) | PfG6PD confirm inactive
CC(C)N1CCN(Cc2ccc(-c3ccccc3)cc2)CC1CCO (stereo not given)	none (no result: DTT redox prof, L major viab, Diaphorase act, G6PDH CS, Diaph inh CS)
c1ccc(OCc2nnc3sc(-c4cccs4)nn23)cc1	PfGluPho inh 85.8 | PfG6PD confirm inactive
C=C(C(=O)c1ccccc1)C(C(=C)C(=O)c1ccccc1)c1ccc(OC)cc1	none (no result: DTT redox prof, L major viab, Diaphorase act, G6PDH CS, Diaph inh CS)
CC(C)(C)C(=O)CSc1nnc(Nc2ccccc2)s1	none
O=C(c1ccccc1F)N1CCN(c2ccc([N+](=O)[O-])c3ncccc23)CC1	none
CC1CC(C)(C)CC2(C1)NC(=O)N(CC(=O)OCC(=O)Nc1cc(S(=O)(=O)N3CCCCC3)ccc1Cl)C2=O (stereo not given)	none (no result: DTT redox prof, L major viab, Diaphorase act, G6PDH CS, Diaph inh CS)
N/C(Cc1ccc(Cl)cc1)=N\OC(=O)c1ccccc1	none
N#CCCCN1C(=O)C(=C(C#N)C#N)c2ccccc21	none
COC(=O)CCC(=O)OC1(C)C(=O)C=C2C=C(C3CC3)N(CCc3ccccn3)C=C2C1=O (stereo not given)	PfGluPho inh 62.5 (no result: DTT redox prof, L major viab, Diaphorase act, G6PDH CS, Diaph inh CS) | PfG6PD confirm inactive
COc1ccc2c(c1)O[C@@H](c1ccc3c(c1)OCO3)[C@H](OC(=O)Nc1cc(OC)c(OC)c(OC)c1)C2=O	none (no result: PfGluPho inh)
CCN1CCN(c2ccc(S(=O)(=O)N3CCCCC3)cc2NC(=O)c2ccc([N+](=O)[O-])o2)CC1	none (no result: DTT redox prof, L major viab, Diaphorase act, G6PDH CS, Diaph inh CS)
COC(=O)c1ccccc1NC1=C/C(=N\S(=O)(=O)c2cccs2)c2ccccc2C1=O	PfGluPho inh 101, L major viab 100 | PfG6PD confirm 67 | Diaphorase 10uM inactive | Diaph ctr 30uM inactive
CC(C)S(=O)(=O)c1csc(NC(=O)Nc2cc(Cl)ccc2Cl)c1Cl	PfGluPho inh 86.2 (no result: DTT redox prof, L major viab, Diaphorase act, G6PDH CS, Diaph inh CS) | PfG6PD confirm inactive
CCc1ccc(OCC(=O)N/N=C/c2cc([N+](=O)[O-])ccc2N2CCOCC2)cc1	PfGluPho inh 96, L major viab 78 | PfG6PD confirm 56 | Diaphorase 10uM inactive | Diaph ctr 30uM inactive
COc1ccccc1CCNC(=O)c1cccc(S(=O)(=O)NCc2ccccc2)c1	none (no result: DTT redox prof, L major viab, Diaphorase act, G6PDH CS, Diaph inh CS)
O=[N+]([O-])c1ccc(/C=N/N2CCCCC2)cc1	none (no result: DTT redox prof, L major viab, Diaphorase act, G6PDH CS, Diaph inh CS)
CN(CCCn1ccc(NC(=O)OCc2ccccc2)nc1=O)CCc1ccccn1	none (no result: DTT redox prof, L major viab, Diaphorase act, G6PDH CS, Diaph inh CS)
CCOc1ccccc1Nc1nc(-c2sc(NC(=O)c3cccc(Cl)c3)nc2C)cs1	none
COC(=O)CCC(=O)OC1(C)C(=O)C=C2C=C(C3CC3)N(c3ccccc3)C=C2C1=O (stereo not given)	PfGluPho inh 66.5 (no result: DTT redox prof, L major viab, Diaphorase act, G6PDH CS, Diaph inh CS) | PfG6PD confirm inactive
